Measured values published in ChEMBL document CHEMBL1140471, “Inhibitors of NF-kappaB derived from thalidomide” (Bioorg Med Chem Lett, 2007).

Test: Inhibition of IL-1-alpha-induced NF-kappaB activation in HeLa cells assessed as blocking of p50/p65 nuclear translocation
Type: cell-based
Details: Homo sapiens
Method in brief: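 HeLa cells stimulated with IL-1α (5 ng/ml) with or without compound for 30 min, then fixed and immunostained for p65 with Hoechst nuclear counterstain. Plates were scanned by fluorescence imaging microscopy. IC50 = concentration reducing nuclear minus cytoplasmic p65 fluorescence by 50%.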

IC50 [µM] | Structure (SMILES)
> 50 | COC(=O)c1ccc2c(c1)C(=O)N(c1c(C(C)C)cccc1C(C)C)C2=O
> 50 | CC(C)c1cccc(C(C)C)c1N1C(=O)c2ccc(OS(N)(=O)=O)cc2C1=O
> 50 | CC(=O)Nc1ccc2c(c1)C(=O)N(c1c(C(C)C)cccc1C(C)C)C2=O
> 50 | CC(C)c1ccccc1N1C(=O)c2ccc(O)cc2C1=O
> 50 | CC(C)c1cccc(C(C)C)c1N1C(=O)c2ccc(C(=O)O)cc2C1=O
> 50 | CC(C)(C)c1ccccc1N1C(=O)c2ccc(O)cc2C1=O
> 50 | CCCc1ccccc1N1C(=O)c2ccc(O)cc2C1=O
0.43 | O=C1c2ccc(O)cc2C(=O)N1c1c(Br)cccc1Br
> 50 | Cc1ccc2c(c1)C(=O)N(c1c(C(C)C)cccc1C(C)C)C2=O
> 50 | O=C1c2ccc(O)cc2C(=O)N1c1c(F)cccc1F
> 50 | O=C1c2ccc(O)cc2C(=O)N1c1c(Cl)cccc1Cl
0.53 | CC(C)c1cccc(C(C)C)c1N1C(=O)c2ccc(O)cc2C1=O
> 50 | CC(C)c1cccc(C(C)C)c1N1C(=O)c2ccc(Cl)cc2C1=O
> 50 | Cc1cccc(C)c1N1C(=O)c2ccc(O)cc2C1=O
4.95 | CC(C)c1cccc(C(C)C)c1N1C(=O)c2cccc(O)c2C1=O
> 50 | CCc1cccc(CC)c1N1C(=O)c2ccc(O)cc2C1=O
> 50 | CC(C)c1cccc(C(C)C)c1N1C(=O)c2ccccc2C1=O
> 50 | CC(C)c1cccc(C(C)C)c1N1C(=O)c2cccc(N)c2C1=O
29.5 | CC(C)c1cccc(C(C)C)c1N1C(=O)c2ccc(N)cc2C1=O
> 50 | CC(C)c1cccc(C(C)C)c1N1C(=O)c2cccc([N+](=O)[O-])c2C1=O
> 50 | CC(C)c1cccc(C(C)C)c1N1C(=O)c2ccc([N+](=O)[O-])cc2C1=O
0.1 | CC(C)(C)c1ccc(S(=O)(=O)/C=C/C#N)cc1 [BAY-11-7085]
1.27 | Nc1cccc2c1C(=O)N(C1CCC(=O)NC1=O)C2=O (centres undefined) [POMALIDOMIDE]
2.04 | O=C1CCC(N2C(=O)c3ccccc3C2=O)C(=O)N1 (centres undefined) [THALIDOMIDE]
